Laboratory results: ChEMBL document CHEMBL1156051, “Synthesis and evaluation of lysophosphatidylserine analogues as inducers of mast cell degranulation. Potent activities of lysophosphatidylthreonine and its 2-deoxy derivative” (J Med Chem, 2009)
Calls of active or inactive are those of the source. The calls are words filed in the database; no cut-off is given here.

Assays:
Mast cell [1] = assay: Induction of Wistar rat peritoneal mast cell degradation assessed as concanavalin A-induced histamine release after 15 mins fluorometric assay; format: functional, cell-based; conditions: 0.25 h
Outline: (§1)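 Peritoneal mast cells at 5 × 10^4/mL in HEPES-buffered Tyrode stimulated with analogue plus 100 μg/mL concanavalin A for 15 min at 37 C. Supernatant histamine measured fluorometrically and expressed as percent of total cell histamine. Means ± SE of three independent experiments.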

Mast cell [2] = assay: Induction of C57BL/6 mouse peritoneal mast cell degradation assessed as concanavalin A-induced histamine release after 15 mins fluorometric assay; format: functional, cell-based; conditions: C57BL/6, Mast cell, 0.25 h
Outline: (§2)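 Peritoneal mast cells at 5 × 10^4/mL in HEPES-buffered Tyrode stimulated with analogue plus 10 μg/mL concanavalin A for 15 min at 37 C. Supernatant histamine measured fluorometrically and expressed as percent of total cell histamine. Means ± SE of three independent experiments.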

Rattus norvegicus [3] = assay: Effect on hypothermic effect in iv dosed Wistar rat assessed as reduction in rectal temperature measured every 5 to 10 mins for 60 mins; format: functional, organism-based
Outline: (§3)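 Analogue suspended in PBS with 0.1% BSA and given intravenously; rectal temperature read with a rectal probe every 5 or 10 min for 60 min. Means ± SE of three independent experiments.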

Mus musculus [4] = assay: Effect on hypothermic effect in iv dosed C57BL/6 mouse assessed as reduction in rectal temperature measured every 5 to 10 mins for 60 mins; format: functional, organism-based; outline: as §3
Mast cell [5] = assay: Induction of Wistar rat peritoneal mast cell degradation assessed as concanavalin A-induced histamine release at 0.01 to 10 uM after 15 mins fluorometric assay; format: functional, cell-based; outline: as §1
Mast cell [6] = assay: Induction of C57BL/6 mouse peritoneal mast cell degradation assessed as concanavalin A-induced histamine release at 0.01 to 10 uM after 15 mins fluorometric assay; format: functional, cell-based; outline: as §2
Mus musculus [7] = assay: Effect on hypothermic effect in mast cell-deficient WBB6F1 mouse assessed as reduction in rectal temperature at 10 ug, iv measured every 5 to 10 mins for 60 mins; format: functional, organism-based
Outline: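 W/Wv mast cell-deficient mice, with C57BL/6 as comparison, were given 10 μg iv in PBS containing 0.1% BSA. Rectal temperature was monitored every 5 or 10 min for 60 min. Three independent experiments.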

Mus musculus [8] = assay: Increase in plasma histamine level in iv dosed C57BL/6 mouse after 2 mins by EIA; format: functional, organism-based
Outline: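 Mice injected i.v. with analogue in PBS with 0.1% BSA; blood taken 2 min after injection and plasma histamine measured by enzyme immunoassay. Means ± SE of three independent experiments.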

[9] = target: Probable G-protein coupled receptor 34 (Mus musculus) (UniProt Q9R1K6); assay: Activation of mouse GPR34 expressed in CHOK1 cells assessed as inhibition of forskolin-induced cAMP production at 0.01 to 10 uM after 30 mins by EIA; format: functional, cell-based; conditions: CHO-K1
Outline: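 CHO-K1 stably expressing flag-tagged mouse GPR34, cultured overnight, pretreated 20 min with 0.5 mM IBMX, then costimulated with analogue plus 25 μM forskolin for 30 min at 37 C; cAMP measured by EIA, level without ligand set as 100%.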

Mast cell [10] = assay: Induction of Wistar rat peritoneal mast cell degradation assessed as anti-DNP IgE-induced histamine release at 0.01 to 10 uM after 15 mins fluorometric assay; format: functional, cell-based
[11] = Cytotoxicity against concanavalin A-stimulated Wistar rat peritoneal mast cells assessed as LDH release at 50 uM; format: cell-based
CHO-K1 [12] = assay: Increase in MAPK level in CHOK1 cells at 0.01 to 10 uM by Western blotting; format: functional, cell-based; conditions: Cricetulus griseus
Outline: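 Serum-starved mock (empty vector) transfected CHO-K1 cells were stimulated for 5 min at 37 C and cooled on ice to stop. Lysates (6 μg protein) were Western blotted for phospho- and total p42/p44 MAP kinase.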

[13] = target: Probable G-protein coupled receptor 34 (Mus musculus) (UniProt Q9R1K6); assay: Activation of mouse GPR34 expressed in CHOK1 cells assessed as total ERK level at 0.01 to 10 uM by Western blotting; format: cell-based; conditions: CHO-K1
Outline: (§4)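 Serum-starved CHO-K1 cells stably expressing flag-tagged GPR34 were stimulated with analogue for 5 min at 37 C and stopped by rapid cooling on ice. Lysates (6 μg protein) were Western blotted with antibodies to phospho-p42/p44 and total p42/p44 MAP kinase. Mock-transfected cells served as control.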

Mus musculus [14] = assay: Effect on hypothermic effect in C57BL/6 mouse assessed as reduction in rectal temperature at 25 to 100 ug, iv measured every 5 to 10 mins for 60 mins; format: functional, organism-based
Outline: (§5)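 Analogue suspended in PBS with 0.1% BSA and injected iv into C57BL/6 mice or Wistar rats; rectal temperature recorded by probe every 5 or 10 min for 60 min. Means of three independent experiments.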

Rattus norvegicus [15] = assay: Effect on hypothermic effect in Wistar rat assessed as reduction in rectal temperature at 20 to 200 ug, iv measured every 5 to 10 mins for 60 mins; format: functional, organism-based; outline: as §5
Mast cell [16] = assay: Stimulation of mouse bone marrow-derived mast cell degranulation; format: functional, cell-based
[17] = target: Probable G-protein coupled receptor 34 (Mus musculus) (UniProt Q9R1K6); assay: Activation of mouse GPR34 expressed in CHOK1 cells assessed as increase in intracellular calcium level by spectrofluorimetry; format: functional, cell-based; conditions: CHO-K1
Outline: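 Fura-2-loaded CHO-K1 cells stably expressing flag-tagged GPR34 (G418 selection, then anti-flag immunomagnetic positive selection), stimulated with analogue at 2 μM; [Ca2+]i read fluorometrically as ratio of 500 nm emission at 340/380 nm excitation.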

CHO-K1 [18] = assay: Increase in intracellular calcium level in CHOK1 cells by spectrofluorimetry; format: functional, cell-based; conditions: Cricetulus griseus
Outline: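 Fura-2-loaded mock-transfected CHO-K1 cells were stimulated at 2 μM; [Ca2+]i read as 500 nm emission ratio at 340/380 nm excitation.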

[19] = target: Probable G-protein coupled receptor 34 (Mus musculus) (UniProt Q9R1K6); assay: Activation of mouse GPR34 expressed in CHOK1 cells assessed as phosphorylated ERK level at 0.01 to 10 uM by Western blotting; format: cell-based; conditions: CHO-K1; outline: as §4
CHO-K1 [20] = assay: Inhibition of forskolin-induced cAMP production in CHOK1 cells at 0.01 to 10 uM after 30 mins by EIA; format: functional, cell-based; conditions: Cricetulus griseus
Outline: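 Mock-transfected CHO-K1 cells were cultured overnight and pretreated 20 min with 0.5 mM IBMX, then costimulated with analogue and 25 μM forskolin for 30 min at 37 C; accumulated cAMP was measured by EIA.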

Mast cell [21] = assay: Induction of Wistar rat peritoneal mast cell degranulation assessed as concanavalin A-induced histamine release at 0.03 uM pretreated for 15 mins measured after washout with 0.5% fatty acid-free BSA by fluorometric assay; format: functional, cell-based
Outline: (§6)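 Rat peritoneal mast cells preincubated with analogue, then washed with buffer containing 0.01% or 0.5% fatty-acid-free BSA. Cells then challenged with concanavalin A, and histamine release measured.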

Mus musculus [22] = assay: Effect on hypothermic effect in C57BL/6 mouse assessed as reduction in rectal temperature at 1 to 5 ug, iv measured every 5 to 10 mins for 60 mins; format: functional, organism-based; outline: as §3
Mast cell [23] = assay: Ratio of lysophosphatidylserine EC50 to compound EC50 for induction of concanavalin A-stimulated Wistar rat peritoneal mast cell […] associated histamine release; format: functional
Mast cell [24] = assay: Induction of Wistar rat peritoneal mast cell degranulation assessed as concanavalin A-induced histamine release at 0.03 uM pretreated for 15 mins measured after washout with 0.01% fatty acid-free BSA by fluorometric assay; format: functional, cell-based; outline: as §6
[25] = test system: G protein-coupled receptor 34 (Mus musculus); assay: Activation of mouse GPR34 expressed in CHOK1 cells assessed as increase in intracellular calcium level by spectrofluorimetry; conditions: CHO-K1
Mast cell [26] = assay: Ratio of compound activity over lysophosphatidylserine activity for induction of anti-DNP IgE-stimulated Wistar rat peritoneal mast cell […] associated histamine release; format: functional
Rattus norvegicus [27] = organism: Rattus norvegicus; assay: Ratio of compound activity over lysophosphatidylserine activity for induction of hypothermic effect in Wistar rat; format: functional
Rattus norvegicus [28] = assay: Effect on hypothermic effect in Wistar rat assessed as reduction in rectal temperature at 20 to 100 ug, iv measured every 5 to 10 mins for 60 mins; format: functional, organism-based; outline: as §3
Mus musculus [29] = organism: Mus musculus; assay: Ratio of compound activity over lysophosphatidylserine activity for induction of hypothermic effect in C57BL/6 mouse; format: functional
[30] = test system: G protein-coupled receptor 34 (Mus musculus); assay: Activation of mouse GPR34 expressed in CHOK1 cells assessed as phosphorylated ERK level at 0.01 to 10 uM by Western blotting; conditions: CHO-K1
Mast cell [31] = assay: Ratio of lysophosphatidylserine EC50 to compound EC50 for induction of concanavalin A-stimulated C57BL/6 mouse peritoneal mast cell […] associated histamine release; format: functional
[32] = test system: G protein-coupled receptor 34 (Mus musculus); assay: Activation of mouse GPR34 expressed in CHOK1 cells assessed as total ERK level at 0.01 to 10 uM by Western blotting; conditions: CHO-K1

Chain of Probable G-protein coupled receptor 34 (Mus musculus) (Q9R1K6 whole entry): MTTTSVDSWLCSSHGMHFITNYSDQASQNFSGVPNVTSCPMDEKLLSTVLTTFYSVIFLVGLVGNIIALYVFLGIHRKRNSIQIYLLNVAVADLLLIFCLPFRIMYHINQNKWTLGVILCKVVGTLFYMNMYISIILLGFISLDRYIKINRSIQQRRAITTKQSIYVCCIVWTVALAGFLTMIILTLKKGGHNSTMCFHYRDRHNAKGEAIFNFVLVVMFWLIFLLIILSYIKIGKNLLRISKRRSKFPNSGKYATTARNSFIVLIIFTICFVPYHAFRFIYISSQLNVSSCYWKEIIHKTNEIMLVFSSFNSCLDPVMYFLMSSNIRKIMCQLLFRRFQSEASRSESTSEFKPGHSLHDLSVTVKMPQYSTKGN

Row | Structure (SMILES) | EC50 (Mast cell [1]) [nM] | EC50 (Mast cell [2]) [nM] | Activity (Rattus norvegicus [3]) | Activity (Mus musculus [4]) | Activity (Mast cell [5]) | Activity (Mast cell [6]) | Activity (Mus musculus [7]) | Activity (Mus musculus [8]) | Activity [9] | Activity (Mast cell [10]) | Activity [11] | Activity (CHO-K1 [12]) | Activity [13] | Activity [17] | Activity (CHO-K1 [18]) | Activity [19] | Activity (CHO-K1 [20]) | also measured
1 | CCCCCCCCCCCCCCCCCC(=O)OC[C@@H](O)COP(=O)(O)O[C@@H](C)[C@H](N)C(=O)O | 2000 | 200 | inactive | inactive |  |  |  |  |  |  |  |  |  |  |  |  |  | 
2 | CCCCCCCCCCCCCCCC(=O)OCCCOP(=O)(O)O[C@H](C)[C@@H](N)C(=O)O | > 10000 |  | inactive | inactive |  |  |  |  |  |  |  |  |  |  |  |  |  | 
3 | CCCCCCCCCCCCCCCCCC(=O)OCCCOP(=O)(O)O[C@H](C)[C@H](N)C(=O)O | 100 | 7 |  | Active | Active | Active | inactive | Active |  |  |  |  |  |  |  |  |  | 
4 | CCCCCCCCCCCCCCCCCC(=O)OC[C@@H](O)COP(=O)(O)OC[C@H](N)C(=O)O | 400 | 100 |  |  |  |  | inactive |  | Active | Active | Non-toxic | inactive | Active | Active | inactive | Active | inactive | Activity (Mus musculus [14]): Active; Activity (Rattus norvegicus [15]): Active; Activity (Mast cell [16]): inactive
5 | CCCCCCCCCCCCCCCCCC(=O)OC[C@@H](O)COP(=O)(O)O[C@H](C)[C@H](N)C(=O)O | 40 | 10 |  |  | Active | Active |  | Active | inactive | Active | Non-toxic | inactive | inactive | inactive | inactive | inactive | inactive | Activity (Mast cell [21]): inactive; Activity (Mus musculus [22]): Active; Ratio EC50 (Mast cell [23]): 10; Activity (Mast cell [24]): Active; Activity [25]: inactive; Ratio (Mast cell [26]): 10; Ratio (Rattus norvegicus [27]): 50; Activity (Rattus norvegicus [28]): Active; Ratio (Mus musculus [29]): 20; Activity [30]: inactive; Ratio EC50 (Mast cell [31]): 10; Activity [32]: inactive
